Assay results as given in ChEMBL document CHEMBL1144102, “New cytotoxic polyacetylenes from the marine sponge Petrosia” (1999).
≈ marks a conversion by molar mass, not a printed value.

Assays:
Assay type in all cases: functional
A549 = assay: Cytotoxicity against human A549 cells by MTT assay; conditions: read-out: ED50 (the source's name)
SK-OV-3 = assay: Cytotoxicity against human SKOV3 cells by MTT assay; conditions: read-out: ED50 (the source's name)
SK-MEL-2 = assay: Cytotoxicity against human SK-MEL-2 cells by MTT assay; conditions: read-out: ED50 (the source's name)
XF498 = assay: Cytotoxicity against human XF498 cells by MTT assay; conditions: read-out: ED50 (the source's name)
HCT-15 = assay: Cytotoxicity against human HCT-15 cells by MTT assay; conditions: read-out: ED50 (the source's name)
Simian virus 40 [1] = assay: Antiviral activity against SV40 virus assessed as inhibition of DNA replication at 125 uM; conditions: Betapolyomavirus macacae
Outline: (§1)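 Cell-free SV40 origin DNA replication: mixtures contained 40 mM creatine phosphate-di-Tris (pH 7.7), creatine kinase, 7 mM MgCl2, 0.5 mM DTT, 4 mM ATP, 200 µM UTP/GTP/CTP, 100 µM dATP/dGTP/dCTP, 25 µM [3H]dTTP, SV40 T-Ag, SV40 origin plasmid (pUC) and replication proteins. Incubated 90 min at 37 °C, then acid-insoluble radioactivity counted.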

Simian virus 40 [2] = assay: Antiviral activity against SV40 virus assessed as inhibition of DNA replication at 250 uM; conditions: Betapolyomavirus macacae; outline: as §1
Simian virus 40 [3] = assay: Antiviral activity against SV40 virus assessed as inhibition of DNA replication at 500 uM; conditions: Betapolyomavirus macacae; outline: as §1

| SMILES | EC50 (A549) | EC50 (SK-OV-3) | EC50 (SK-MEL-2) | EC50 (XF498) | EC50 (HCT-15) | inhibition at 125 µM (Simian virus 40 [1]) | inhibition at 250 µM (Simian virus 40 [2]) | inhibition at 500 µM (Simian virus 40 [3]) |
| --- | --- | --- | --- | --- | --- | --- | --- | --- |
| C#C/C=C\CCCCCCCCCCCCC/C=C\CCCC/C=C\CCCCC#C[C@@H](O)C#CCCCCCC/C=C/[C@H](O)C#C [NOR-3S,14S-PETROCORTYNE A] | 7.3 µg/mL (≈ 11.4 µM) | 4.4 µg/mL (≈ 6.86 µM) | 3.8 µg/mL (≈ 5.93 µM) | 6.1 µg/mL (≈ 9.52 µM) | 3.5 µg/mL (≈ 5.46 µM) | 12% | 47% | 70% |
| C#C/C=C\CCCCCCCCCCCCC/C=C/C(=O)CCCC/C=C\CCCCC#C[C@@H](O)C#CCCCCCC/C=C/[C@H](O)C#C [PETROTETRAYNDIOL C] | > 10 µg/mL | 4.2 µg/mL (≈ 6.28 µM) | 4.1 µg/mL (≈ 6.13 µM) | 12.7 µg/mL (≈ 19 µM) | 5.7 µg/mL (≈ 8.52 µM) | 45% | 46% | 81% |
